Experimental data: BindingDB's records for doi:10.1016/j.ejmech.2013.06.039 (University of Salerno, 2013)
pIC50: −log10 of the molar value.

Key:
[1] = molecular target: T1, Polyunsaturated fatty acid 5-lipoxygenase (Homo sapiens, UniProt P09917); assay: Inhibition of 5-LO in human PMNL using arachidonic acid as substrate preincubated for 15 mins
T1 sequence (P09917 whole entry): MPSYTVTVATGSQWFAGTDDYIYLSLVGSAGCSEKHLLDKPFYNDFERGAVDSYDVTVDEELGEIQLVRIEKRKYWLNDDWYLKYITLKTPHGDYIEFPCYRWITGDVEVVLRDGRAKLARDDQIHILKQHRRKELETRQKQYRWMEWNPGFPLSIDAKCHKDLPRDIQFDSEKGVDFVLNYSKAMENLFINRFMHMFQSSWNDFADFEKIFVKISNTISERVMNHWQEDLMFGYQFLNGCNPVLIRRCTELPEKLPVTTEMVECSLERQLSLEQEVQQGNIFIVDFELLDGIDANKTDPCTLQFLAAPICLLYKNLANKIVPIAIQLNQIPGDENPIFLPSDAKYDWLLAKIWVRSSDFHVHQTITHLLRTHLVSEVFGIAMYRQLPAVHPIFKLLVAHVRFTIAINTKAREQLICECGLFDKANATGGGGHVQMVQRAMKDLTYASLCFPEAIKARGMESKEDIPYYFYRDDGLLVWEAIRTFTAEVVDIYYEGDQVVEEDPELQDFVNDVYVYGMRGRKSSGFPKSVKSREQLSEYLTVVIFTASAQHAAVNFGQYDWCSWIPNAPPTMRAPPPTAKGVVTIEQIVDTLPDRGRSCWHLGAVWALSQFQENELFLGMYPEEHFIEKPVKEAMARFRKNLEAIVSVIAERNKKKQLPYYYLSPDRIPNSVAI
Outline: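 PMNL were isolated from buffy coats by dextran sedimentation, Nycoprep centrifugation and hypotonic lysis of erythrocytes, then resuspended in PBS pH 7.4 with 1 mg/mL glucose and 1 mM CaCl₂. Cells were pre-incubated with compound for 15 min at 37 °C, then stimulated with A23187 plus AA for 10 min at 37 °C. 15-LO comes from eosinophils and 12-LO from adhering platelets in the preparation. After methanol/HCl stop and PGB₁ addition, metabolites were extracted and quantified by HPLC. Mean ± S.E.M., n = 3–4.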

[2] = molecular target: T1, Polyunsaturated fatty acid 5-lipoxygenase; assay: Inhibition of human recombinant 5-LO expressed in Escherichia coli BL21 using arachidonic acid as substrate after 10 mins
Outline: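 Purified 5-LO was diluted in PBS/EDTA and pre-incubated with compound for 5–10 min at 4 °C, then pre-warmed for 30 s at 37 °C. The reaction was started with 2 mM CaCl₂ plus AA, run 10 min at 37 °C and stopped with ice-cold methanol. Products were analysed by HPLC.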

COC1=CC(=O)C(=O)C(Cc2ccc3ccccc3c2)C1=O (stereo not drawn)
pIC50 [1]: < 5.00 | pIC50 [2]: < 5.00

O=C1C=C(Cc2ccccc2)C(=O)CC1=O
pIC50 [1]: < 5.00 | pIC50 [2]: < 5.00

COC1=CC(=O)C(=O)C(Cc2ccccc2)C1=O (stereo not drawn)
pIC50 [1]: < 5.00 | pIC50 [2]: < 5.00

O=C1CC(=O)C(=O)C(CC2CCCCC2)C1=O
pIC50 [1]: < 5.00 | pIC50 [2]: < 5.00
